Calls of active or inactive are those of the source.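 How the source made its calls, unless noted: active means NADPH fluorescence slope more negative than the mean of all samples by about 3 SD, 99.7% confidence; inactive means the rest.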
Experiments:
[1] = inhibitors of TNFa-induced NFkB p65 translocation, primary screen, imaging, HUVEC, MLSMR starter and 10KST1 sets (AID 438;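 active means inhibition above 20% together with a positive visual image hit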;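 further: compound added about 3h40 before a 20 min TNFalpha stimulation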;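 on inhibition: signal is the nuclear over cytoplasmic p65 intensity ratio per well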); conditions: HUVEC TNFa-induced p65 nuclear translocation; cell count: measured here: nuclei count (cytotoxicity indicator), at 2.08 µM; inhibition: at 2 µM, stronger effect = higher value, 0% TNFa-plus-vehicle, 100% no-TNFa wells
[2] = inhibitors of mutant huntingtin aggregation, primary screen, imaging, exon1htt(103Q)mCFP cells, high-content imaging (AID 483;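 active means visual image review flags a hit and inhibition of aggregation exceeds 20%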;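 further: compound exposure lasted 3 days before fixation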;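 on nuclei count: percent of the per-plate median nuclei count of sample wells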); conditions: exon1htt(103Q)mCFP cell line, aggregate imaging, at 2 µM; inhibition of aggregation: stronger effect = higher value; nuclei count: measured here: cell count, toxicity
[3] = inhibitors of E-selectin induction by TNFa, primary screen, imaging, HUVEC, immunofluorescence, MLSMR starter and 10KST1 sets (AID 487;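 active means visually confirmed hit in the image check and inhibition above 20%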;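 on inhibition: signal is fraction of cell area covered by stained E-selectin grains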;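 on nuclei count: 100% = median nuclei count of all wells on the same plate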); conditions: HUVEC TNFalpha-induced E-selectin immunofluorescence imaging, at 2 µM; inhibition: stronger effect = higher value; nuclei count: measured here: cell number, toxicity
[4] = target: Voltage-gated potassium channel subunit beta-2 (Rattus norvegicus) (UniProt P62483); assay: KvBeta enzyme negative modulators, primary screen, biochemical, NADPH fluorescence (AID 622;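 active means fluorescence slope higher than the sample average by over 3 SD, cut at about -0.22 in these data, passing the limit was not always enough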;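 further: slope of raw intensity against log time taken from 70 to 1610 s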); conditions: recombinant KvBeta, 4-cyanobenzaldehyde reduction, at 10 µM, stronger effect = higher value
[5] = target: Voltage-gated potassium channel subunit beta-2 (Rattus norvegicus) (UniProt P62483); assay: KvBeta positive modulators, primary screen, biochemical, NADPH fluorescence (AID 623); conditions: Recombinant KvBeta, NADPH fluorescence decrease slope, 10 min; at 10 µM; stronger effect = lower value;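 further: fluorescence intensity change per second fitted from 20 to 320 s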
[6] = target: Muscarinic acetylcholine receptor M4 (Homo sapiens) (UniProt P08173); assay: compounds altering M4/GIRK thallium flux, either direction, primary screen, M4 allosteric agonist project, cell-based, HEK293 M4/GIRK, BTC-AM (AID 625;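 active means fluorescence slope after compound addition differing from the mean of all tested samples at 99.7% confidence, mostly higher but some lower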;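 further: thallium influx through GIRK channels coupled to M4 in HEK293 cells with BTC-AM dye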); conditions: at 10 µM, actives lie on both sides
How it was run: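 assay system = HEK293 cells with M4 receptor and GIRK channels | medium = pH 7.3 thallium assay buffer | doses = 10 µM final, single point | timing = cells overnight at 37 °C, BTC-AM loading 1 h, reads 2 min total | signal = BTC-AM fluorescence, 1 Hz kinetic reads | read-out = post-addition slope, 15–24 s, of baseline-normalized fluorescence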

[7] = inhibitors of Sendai virus-induced IRF3 signaling, primary screen, TLR/RLR signaling modifier project, cell-based, Sendai virus stimulus, luciferase, 10K MLSCN set (AID 602276;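 active means inhibition at or above 50% at 10 µM; inactive means inhibition below 50%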;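 further: firefly luciferase from ISG56 promoter only with Renilla not read in this screen; 0% = Sendai virus plus DMSO and 100% = medium plus DMSO without virus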); conditions: HEK293 RL24 IRF3 luciferase reporter, at 10 µM, stronger effect = higher value
[8] = inhibitors of poly I:C-induced TLR3 signaling, primary screen, cell-based, poly I:C stimulus, luciferase, 10K MLSCN set (AID 602277;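 active means inhibition of the reporter signal at or above 50%; inactive means inhibition below 50%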); conditions: HEK293-TLR3 RL24 IRF3 luciferase reporter, at 10 µM, stronger effect = higher value

Chain of Voltage-gated potassium channel subunit beta-2 (Rattus norvegicus) (P62483 whole entry, looked up): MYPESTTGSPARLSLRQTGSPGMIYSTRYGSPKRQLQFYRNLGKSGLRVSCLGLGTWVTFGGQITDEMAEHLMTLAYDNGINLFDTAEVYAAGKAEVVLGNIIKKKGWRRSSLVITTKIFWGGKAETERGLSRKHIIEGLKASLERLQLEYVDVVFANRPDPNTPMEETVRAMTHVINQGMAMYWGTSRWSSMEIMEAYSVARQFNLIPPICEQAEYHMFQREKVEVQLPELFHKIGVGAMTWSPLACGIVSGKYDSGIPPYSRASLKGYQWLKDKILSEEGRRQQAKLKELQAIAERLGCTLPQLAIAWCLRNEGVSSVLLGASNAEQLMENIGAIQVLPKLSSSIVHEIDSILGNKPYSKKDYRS
Chain of Muscarinic acetylcholine receptor M4 (Homo sapiens) (P08173 whole entry, looked up): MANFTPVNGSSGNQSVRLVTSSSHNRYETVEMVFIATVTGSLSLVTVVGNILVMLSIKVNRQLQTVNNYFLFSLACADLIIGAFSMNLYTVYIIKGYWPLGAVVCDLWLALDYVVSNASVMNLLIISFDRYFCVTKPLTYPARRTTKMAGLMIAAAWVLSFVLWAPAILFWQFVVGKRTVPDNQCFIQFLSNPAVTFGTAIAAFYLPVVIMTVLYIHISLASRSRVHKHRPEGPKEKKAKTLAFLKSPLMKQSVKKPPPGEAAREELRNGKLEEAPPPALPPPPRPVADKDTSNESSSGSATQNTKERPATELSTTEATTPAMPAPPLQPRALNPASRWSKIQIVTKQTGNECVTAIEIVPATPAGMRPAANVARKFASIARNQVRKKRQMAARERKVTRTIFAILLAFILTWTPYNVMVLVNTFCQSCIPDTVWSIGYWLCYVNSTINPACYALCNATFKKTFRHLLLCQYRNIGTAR

Row | Compound | cell count [1] | inhibition [1] | inhibition of aggregation [2] | nuclei count [2] [%] | inhibition [3] | nuclei count [3] [%] | fluorescence slope [4] | NADPH fluorescence slope [5] | fluorescence slope [6] | inhibition [7] | inhibition [8]
1 | CN1CC[n+]2cnc3ccccc3c21 | 600 | 1.2% (inactive) | -17.8% (inactive) | 103 | -9.4% (inactive) | 122 | -0.585 (inactive) | -8.5e-05 (inactive) | 0.00403 (inactive) | 16.8% (inactive) | 19.3% (inactive)
2 | Cc1ccc(C)c(S(=O)(=O)NCc2ccc(C(=O)N3CCN(C)CC3)cc2)c1 | 328 | 1.1% (inactive) | 27.1% (inactive) | 105 | -101% (inactive) | 106 | -0.332 (inactive) | -4.8e-05 (inactive) | 0.00527 (inactive) | 3.27% (inactive) | 19.6% (inactive)
3 | COc1cc(OC)c(C(=O)Nc2ccc(N(C)C)cc2)cc1OC | 369 | 5.2% (inactive) | 7.1% (inactive) | 94 | -85.5% (inactive) | 116 | -0.448 (inactive) | -4.1e-05 (inactive) | 0.00454 (inactive) | -79.1% (inactive) | 99.1% (active)
4 | Cc1ccc(S(=O)(=O)Cc2ccc(C(=O)NCc3ccc4c(c3)OCO4)o2)cc1 | 592 | -1.9% (inactive) | -21.6% (inactive) | 86.7 | -16.5% (inactive) | 106 | -0.454 (inactive) | -9.9e-06 (inactive) | 0.00504 (inactive) | 9.39% (inactive) | 14.2% (inactive)
5 | COc1ccc(-c2ccc(-c3nnc(-c4ccncc4)o3)cc2)cc1 | 379 | -7.7% (inactive) | 5.3% (inactive) | 103 | -76.9% (inactive) | 99.2 | -0.501 (inactive) | -3.5e-05 (inactive) | 0.00505 (inactive) | -14.4% (inactive) | -28.2% (inactive)
6 | CCn1cc(C(=O)NCCN(C)CCc2ccccc2)c(=O)c2cc(S(=O)(=O)N(C)C)ccc21 | 543 | -20.4% (inactive) | -8.6% (inactive) | 118 | -10.5% (inactive) | 110 | -0.494 (inactive) | 0.0002 (inactive) | 0.00668 (inactive) | 14% (inactive) | 18.4% (inactive)
7 | Cn1c(=O)cc(OCC(=O)N2CCN(c3cccc(C(F)(F)F)c3)CC2)c2ccccc21 | 377 | -8.3% (inactive) | -13.4% (inactive) | 118 | -12.8% (inactive) | 113 | -0.426 (inactive) | 6.8e-05 (inactive) | 0.00701 (inactive) | 13.7% (inactive) | 15.2% (inactive)
8 | O=C(O)C1C2CCC(C2)C1C(=O)NCCCn1ccnc1 (stereo not drawn) | 486 | 0% (inactive) | 18.3% (inactive) | 72.3 | 65.4% (active) | 65.1 | -0.491 (inactive) | -8.2e-05 (inactive) | 0.0041 (inactive) | -12.1% (inactive) | -16.7% (inactive)
9 | Cc1nc2ccccc2cc1C(=O)NCc1ccco1 | 387 | 3.2% (inactive) | -3.6% (inactive) | 75.3 | -278% (inactive) | 126 | -0.53 (inactive) | -3.7e-05 (inactive) | 0.00494 (inactive) | 1.46% (inactive) | 0.0614% (inactive)
10 | Cc1ccc(S(=O)(=O)N(C)c2ccc(OCC(=O)OCc3c(C)noc3C)cc2)cc1 | 455 | -15.1% (inactive) | 8.4% (inactive) | 146 | -15.8% (inactive) | 108 | -0.583 (inactive) | -3.3e-05 (inactive) | 0.00507 (inactive) | 5.73% (inactive) | 14.5% (inactive)
11 | O=C(O)c1cc(/C=N\O)ccc1OCc1ccccc1 | 697 | -6.9% (inactive) | 2.9% (inactive) | 112 | -30.9% (inactive) | 104 | -0.545 (inactive) | -1.3e-05 (inactive) | 0.007 (inactive) | -0.244% (inactive) | 11.6% (inactive)
12 | CCCCn1nnnc1SCC(=O)N1CCN(C(=O)c2ccco2)CC1 | 247 | 2.6% (inactive) | 22.3% (inactive) | 72.2 | 15.1% (inactive) | 83.9 | -0.463 (inactive) | -3e-05 (inactive) | 0.00637 (inactive) | 7.65% (inactive) | 15.6% (inactive)
13 | COc1ccc(CC(=O)OCc2nnc(C3COc4ccccc4O3)o2)cc1OC (stereo not drawn) | 440 | -1.1% (inactive) | -0.3% (inactive) | 91.8 | -48% (inactive) | 85.8 | -0.405 (inactive) | 1.8e-05 (inactive) | 0.00765 (inactive) | 7.17% (inactive) | 9.19% (inactive)
14 | CCCC(=O)N=C1SC2CS(=O)(=O)CC2N1c1ccc(CC)cc1 (stereo not drawn) | 286 | 20.4% (inactive) | 23.4% (inactive) | 87 | 26.4% (inactive) | 98.5 | -0.402 (inactive) | -3.7e-05 (inactive) | 0.0062 (inactive) | 15.3% (inactive) | 24.6% (inactive)
15 | Nn1c(CSc2nc3ccccc3o2)nnc1CSc1nc2ccccc2o1 | 449 | -13.4% (inactive) | 24.5% (inactive) | 85.3 | 29.7% (inactive) | 86 | -0.408 (inactive) | 5.7e-05 (inactive) | 0.00537 (inactive) | 9.57% (inactive) | 17% (inactive)
16 | COCCCn1c(SCC(=O)N2CCc3ccccc32)nnc1-c1ccoc1C | 238 | -3.2% (inactive) | 2.7% (inactive) | 56.1 | 42.5% (inactive) | 56.1 | -0.548 (inactive) | -5.6e-05 (inactive) | 0.00429 (inactive) | 20.2% (inactive) | 19.6% (inactive)
17 | Cc1ccc(-n2nnnc2SCC(=O)N2CCc3ccccc3C2)cc1 | 526 | -10.2% (inactive) | -6.8% (inactive) | 104 | -28.6% (inactive) | 148 | -0.49 (inactive) | 8.4e-07 (inactive) | 0.00503 (inactive) | 8.66% (inactive) | 11% (inactive)
18 | N#Cc1c(N)nc(SCc2ccncc2)c(C#N)c1-c1cccs1 | 321 | 10.9% (inactive) | -2.2% (inactive) | 32.8 | 13.8% (inactive) | 107 | -0.529 (inactive) | -2.3e-05 (inactive) | 0.0051 (inactive) | 26.1% (inactive) | 25.1% (inactive)
19 | COc1cc(-c2nc(-c3cccc(C(F)(F)F)c3)no2)cc(OC)c1OC | 413 | 5.3% (inactive) | 3.5% (inactive) | 102 | -78.2% (inactive) | 109 | -0.554 (inactive) | -5.5e-05 (inactive) | 0.00715 (inactive) | 3.75% (inactive) | -10.8% (inactive)
20 | COc1ccc2cnn(-c3ccccc3)c(=O)c2c1OC | 342 | -1.2% (inactive) | -8.5% (inactive) | 107 | 35.5% (inactive) | 109 | -0.549 (inactive) | -7.6e-05 (inactive) | 0.00377 (inactive) | -4.11% (inactive) | -25.4% (inactive)
21 | CN(CCC#N)C(=O)COC(=O)c1ccc(Cl)c(S(N)(=O)=O)c1 | 426 | -2.2% (inactive) | 17.6% (inactive) | 58.5 | -96.3% (inactive) | 102 | -0.539 (inactive) | -5.1e-05 (inactive) | 0.00521 (inactive) | 16.3% (inactive) | 25.4% (inactive)
22 | COc1ccc(C2C3=C(CC(C)(C)CC3=O)Oc3ncn4nc(-c5cccnc5)nc4c32)cc1 (stereo not drawn) | 474 | 2.7% (inactive) | 2% (inactive) | 83.8 | -78.2% (inactive) | 144 | -0.327 (inactive) | -2.3e-05 (inactive) | 0.00713 (inactive) | -0.431% (inactive) | 17.2% (inactive)
23 | CN1CCN(C(=O)c2cnn3c(C(F)F)cc(C4CC4)nc23)CC1 | 277 | -6.3% (inactive) | -15.2% (inactive) | 63.5 | -8.6% (inactive) | 100 | -0.513 (inactive) | -0.000106 (inactive) | 0.00468 (inactive) | 21% (inactive) | 30% (inactive)
24 | COCCN(CC(=O)NC1CCCCC1)C(=O)CSc1nc2ccccc2o1 | 666 | 12.1% (inactive) | 3.4% (inactive) | 105 | -28.2% (inactive) | 120 | -0.469 (inactive) | 2.1e-05 (inactive) | 0.00558 (inactive) | 2.87% (inactive) | 18.7% (inactive)
25 | CCSC1=C(C#N)C(c2cccc(OC)c2)CC(=O)N1 (stereo not drawn) | 667 | -14.3% (inactive) | -16.9% (inactive) | 101 | -70.7% (inactive) | 114 | -0.496 (inactive) | -3.8e-05 (inactive) | 0.00475 (inactive) | 14.9% (inactive) | 11.6% (inactive)
26 | O=C(CCSc1ccccc1)N1CCN(C(=O)c2ccco2)CC1 | 462 | -11.1% (inactive) | 2% (inactive) | 102 | -29.7% (inactive) | 97.1 | -0.603 (inactive) | -3.1e-05 (inactive) | 0.0052 (inactive) | -23.3% (inactive) | -56% (inactive)
27 | COc1ccccc1NC(=O)C1=C(C)Nc2ncnn2C1c1ccc(C)o1 (stereo not drawn) | 355 | 14.6% (inactive) | 24.5% (inactive) | 90.6 | 56.5% (inactive) | 85.1 | -0.554 (inactive) | -0.000118 (inactive) | 0.00338 (inactive) | 19.9% (inactive) | 20.2% (inactive)
28 | Cn1nnnc1SCC(=O)Nc1ccccc1C(=O)NCc1ccccc1 | 368 | 7.2% (inactive) | 0.2% (inactive) | 98.6 | -74.8% (inactive) | 124 | -0.275 (inactive) | -2.2e-05 (inactive) | 0.00734 (inactive) | -6.6% (inactive) | -17.1% (inactive)

Reference: PubChem BioAssay
